Test system: Mus musculus
Test: Toxicity in BALB/c mouse assessed as death at 1000 mg/kg, ip after 24 hrs
Type: organism-based
Parameters: dose 1000 mg/kg, route intraperitoneal
Settings: in vivo
Method in brief: (§1)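 BALB/c mice randomised into two groups of 10; single intraperitoneal dose of 500 or 1000 mg/kg in 10% DMSO. Animals monitored for death and visible signs of toxicity over 8 days.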

| SMILES | Activity |
| --- | --- |
| COc1ccc(/C=C2/C(=O)Nc3ccccc32)c(OC)c1 | Toxic |

Test system: HCT-116
Test: Antiproliferative activity against human HCT116 cells expressing wild type p53 after 48 hrs by MTT assay
Settings: HCT-116, 48 h

| SMILES | GI50 |
| --- | --- |
| COc1cccc(/C=C2/C(=O)Nc3cc(Cl)ccc32)c1-c1ccc(C#N)cc1 | 48.3 µM |
| COc1ccc(/C=C2/C(=O)Nc3ccc(Cl)cc32)c(-c2ccc(Cl)cc2)c1 | 32.2 µM |
| CC(C)Oc1ccc(/C=C2/C(=O)Nc3ccc(Cl)cc32)c(OC(C)C)c1 | 29.7 µM |
| CCCOc1ccc(/C=C2/C(=O)Nc3ccc(Cl)cc32)c(OCCC)c1 | 21 µM |
| COc1ccc(/C=C2/C(=O)Nc3ccc(Cl)cc32)c(OC)c1 | 49.2 µM |
| CCCOc1ccc(/C=C2/C(=O)Nc3ccccc32)c(OCCC)c1 | 14.4 µM |
| CC(C)Oc1ccc(/C=C2/C(=O)Nc3cc(Cl)ccc32)c(OC(C)C)c1 | 23.4 µM |
| COc1ccc(/C=C2/C(=O)Nc3ccccc32)c(OC)c1 | 13.4 µM |
| COc1ccc(/C=C2/C(=O)Nc3cc(F)ccc32)c(-c2ccc(C#N)cc2)c1 | 17.1 µM |
| COc1ccc(/C=C2/C(=O)Nc3ccc(Cl)cc32)c(-c2ccc(C#N)cc2)c1 | 27.1 µM |
| COc1ccc(/C=C2/C(=O)Nc3cc(F)ccc32)c(OC)c1 | 26.9 µM |
| COc1ccc(/C=C2/C(=O)Nc3ccc(F)cc32)c(-c2ccc(Cl)cc2)c1 | 15.3 µM |
| COc1ccc(/C=C2/C(=O)Nc3ccc(Cl)cc32)c(Br)c1 | 53.4 µM |
| COc1ccc(C2=N[C@@H](c3ccc(Cl)cc3)[C@@H](c3ccc(Cl)cc3)N2C(=O)N2CCNC(=O)C2)c(OC(C)C)c1 [NUTLIN-3] | 32.1 µM |

Test system: CT26
Test: Antitumor activity against mouse CT26 cells allografted in ip dosed BALB/c mouse assessed as tumor growth inhibition administered qd for 10 days
Type: functional, organism-based
Settings: not given
Method in brief: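 CT26 cell suspension implanted s.c. in right axilla of BALB/c mice; randomised 10/group. Dosing i.p. once daily for 10 days, starting 24 h after implantation; vehicle and blank control groups. Mice sacrificed 24 h after last dose, tumours excised and weighed; inhibition = (A–B)/A×100%, A and B mean tumour weights of control and treated groups.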

| SMILES | TGI |
| --- | --- |
| COc1ccc(/C=C2/C(=O)Nc3ccccc32)c(OC)c1 | Dose-dependent effect |

Test system: A549
Test: Antiproliferative activity against human A549 cells after 48 hrs by MTT assay
Settings: A549, 48 h

| SMILES | GI50 |
| --- | --- |
| COc1cccc(/C=C2/C(=O)Nc3cc(Cl)ccc32)c1-c1ccc(C#N)cc1 | 81.6 µM |
| COc1ccc(/C=C2/C(=O)Nc3ccc(Cl)cc32)c(-c2ccc(Cl)cc2)c1 | 86.7 µM |
| CC(C)Oc1ccc(/C=C2/C(=O)Nc3ccc(Cl)cc32)c(OC(C)C)c1 | 42.6 µM |
| CCCOc1ccc(/C=C2/C(=O)Nc3ccc(Cl)cc32)c(OCCC)c1 | 30.2 µM |
| COc1ccc(/C=C2/C(=O)Nc3ccc(Cl)cc32)c(OC)c1 | > 100 µM |
| CCCOc1ccc(/C=C2/C(=O)Nc3ccccc32)c(OCCC)c1 | 42.4 µM |
| CC(C)Oc1ccc(/C=C2/C(=O)Nc3cc(Cl)ccc32)c(OC(C)C)c1 | 30.4 µM |
| COc1ccc(/C=C2/C(=O)Nc3ccccc32)c(OC)c1 | 52.5 µM |
| COc1ccc(/C=C2/C(=O)Nc3cc(F)ccc32)c(-c2ccc(C#N)cc2)c1 | > 100 µM |
| COc1ccc(/C=C2/C(=O)Nc3ccc(Cl)cc32)c(-c2ccc(C#N)cc2)c1 | > 100 µM |
| COc1ccc(/C=C2/C(=O)Nc3cc(F)ccc32)c(OC)c1 | > 100 µM |
| COc1ccc(/C=C2/C(=O)Nc3ccc(F)cc32)c(-c2ccc(Cl)cc2)c1 | 58.8 µM |
| COc1ccc(/C=C2/C(=O)Nc3ccc(Cl)cc32)c(Br)c1 | > 100 µM |
| COc1ccc(C2=N[C@@H](c3ccc(Cl)cc3)[C@@H](c3ccc(Cl)cc3)N2C(=O)N2CCNC(=O)C2)c(OC(C)C)c1 [NUTLIN-3] | 47.6 µM |

Test system: Mus musculus
Test: Toxicity in BALB/c mouse allografted with mouse CT26 cells assessed as body weight at 50 mg/kg, ip qd administered for 10 days (reference value: 19.45 gm)
Type: organism-based
Parameters: dose 50 mg/kg, route intraperitoneal
Settings: in vivo, 240 h

| SMILES | Activity |
| --- | --- |
| COc1ccc(/C=C2/C(=O)Nc3ccccc32)c(OC)c1 | 18.95 g |

Test system: HCT-116
Test: Induction of p21 expression in human HCT116 cells after 48 hrs by Western blotting analysis
Type: functional, cell-based
Settings: not given
Method in brief: (§2)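 p53 wild-type HCT116 cells exposed to a range of concentrations for 48 h, lysed in Tris/NaCl/Triton X-100 buffer with protease inhibitors. Protein assayed by Bio-Rad method, separated by SDS-PAGE, transferred to PVDF, blocked in 5% non-fat milk. Primary antibody 2 h at room temperature, peroxidase secondary, ECL detection; beta-actin as loading control.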

| SMILES | Activity |
| --- | --- |
| COc1ccc(/C=C2/C(=O)Nc3ccccc32)c(OC)c1 | Dose-dependent effect |

Test system: Mus musculus
Test: Toxicity in BALB/c mouse assessed as visible side effect at 500 mg/kg, ip up to 8 days
Type: organism-based
Parameters: dose 500 mg/kg, route intraperitoneal
Settings: in vivo, 192 h
Method in brief: as §1

| SMILES | Activity |
| --- | --- |
| COc1ccc(/C=C2/C(=O)Nc3ccccc32)c(OC)c1 | Non-toxic |

Test system: HCT-116
Test: Induction of p53 expression in human HCT116 cells after 48 hrs by Western blotting analysis
Type: functional, cell-based
Settings: not given
Method in brief: as §2

| SMILES | Activity |
| --- | --- |
| COc1ccc(/C=C2/C(=O)Nc3ccccc32)c(OC)c1 | Dose-dependent effect |

Test system: Mus musculus
Test: Toxicity in BALB/c mouse allografted with mouse CT26 cells assessed as body weight at 100 mg/kg, ip qd administered for 10 days (reference value: 19.45 gm)
Type: organism-based
Parameters: dose 100 mg/kg, route intraperitoneal
Settings: in vivo, 240 h

| SMILES | Activity |
| --- | --- |
| COc1ccc(/C=C2/C(=O)Nc3ccccc32)c(OC)c1 | 18.91 g |

Test system: HCT-116
Test: […] in human HCT116 cells assessed as accumulation at G1 phase at 50 uM after 48 hrs by propidium iodide staining-based flow cytometry (reference value: 62.5%)
Type: functional
Settings: not given
Method in brief: (§3)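 HCT116 (wild-type p53) seeded at 2×10^5 cells/well, cultured 48 h, then treated with compound for 48 h. Washed in cold PBS, fixed overnight in 70% ice-cold ethanol, RNase A (100 µg/ml) 30 min at room temperature, stained with propidium iodide (50 µg/mL final). Cell cycle distribution by flow cytometry.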

| SMILES | Activity |
| --- | --- |
| COc1ccc(C2=N[C@@H](c3ccc(Cl)cc3)[C@@H](c3ccc(Cl)cc3)N2C(=O)N2CCNC(=O)C2)c(OC(C)C)c1 [NUTLIN-3] | 53% |

Test system: HCT-116
Test: […] in human HCT116 cells assessed as accumulation at S phase at 50 uM after 48 hrs by propidium iodide staining-based flow cytometry (reference value: 24.8%)
Type: functional
Settings: not given
Method in brief: as §3

| SMILES | Activity |
| --- | --- |
| COc1ccc(C2=N[C@@H](c3ccc(Cl)cc3)[C@@H](c3ccc(Cl)cc3)N2C(=O)N2CCNC(=O)C2)c(OC(C)C)c1 [NUTLIN-3] | 8.7% |

Test system: HCT-116
Test: Induction of MDM2 expression in human HCT116 cells after 48 hrs by Western blotting analysis
Type: functional, cell-based
Settings: not given
Method in brief: as §2

| SMILES | Activity |
| --- | --- |
| COc1ccc(/C=C2/C(=O)Nc3ccccc32)c(OC)c1 | Dose-dependent effect |

Test system: MCF7
Test: Antiproliferative activity against human MCF7 cells after 48 hrs by MTT assay
Settings: MCF7, 48 h

| SMILES | GI50 |
| --- | --- |
| COc1cccc(/C=C2/C(=O)Nc3cc(Cl)ccc32)c1-c1ccc(C#N)cc1 | > 100 µM |
| COc1ccc(/C=C2/C(=O)Nc3ccc(Cl)cc32)c(-c2ccc(Cl)cc2)c1 | > 100 µM |
| CC(C)Oc1ccc(/C=C2/C(=O)Nc3ccc(Cl)cc32)c(OC(C)C)c1 | 55.7 µM |
| CCCOc1ccc(/C=C2/C(=O)Nc3ccc(Cl)cc32)c(OCCC)c1 | 58.4 µM |
| COc1ccc(/C=C2/C(=O)Nc3ccc(Cl)cc32)c(OC)c1 | > 100 µM |
| CCCOc1ccc(/C=C2/C(=O)Nc3ccccc32)c(OCCC)c1 | 54 µM |
| CC(C)Oc1ccc(/C=C2/C(=O)Nc3cc(Cl)ccc32)c(OC(C)C)c1 | 42.9 µM |
| COc1ccc(/C=C2/C(=O)Nc3ccccc32)c(OC)c1 | 54.1 µM |
| COc1ccc(/C=C2/C(=O)Nc3cc(F)ccc32)c(-c2ccc(C#N)cc2)c1 | > 100 µM |
| COc1ccc(/C=C2/C(=O)Nc3ccc(Cl)cc32)c(-c2ccc(C#N)cc2)c1 | > 100 µM |
| COc1ccc(/C=C2/C(=O)Nc3cc(F)ccc32)c(OC)c1 | 88.4 µM |
| COc1ccc(/C=C2/C(=O)Nc3ccc(F)cc32)c(-c2ccc(Cl)cc2)c1 | > 100 µM |
| COc1ccc(/C=C2/C(=O)Nc3ccc(Cl)cc32)c(Br)c1 | > 100 µM |
| COc1ccc(C2=N[C@@H](c3ccc(Cl)cc3)[C@@H](c3ccc(Cl)cc3)N2C(=O)N2CCNC(=O)C2)c(OC(C)C)c1 [NUTLIN-3] | 48.7 µM |

Test system: Mus musculus
Test: Toxicity in BALB/c mouse assessed as death at 500 mg/kg, ip up to 8 days
Type: organism-based
Parameters: dose 500 mg/kg, route intraperitoneal
Settings: in vivo, 192 h
Method in brief: as §1

| SMILES | Activity |
| --- | --- |
| COc1ccc(/C=C2/C(=O)Nc3ccccc32)c(OC)c1 | Non-toxic |

Test system: HCT-116
Test: Induction of apoptosis in human HCT116 cells after 48 hrs by propidium iodide staining-based flow cytometry
Type: functional, cell-based
Settings: not given
Method in brief: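 HCT116 cells seeded at 2×10^5/well, grown 48 h, then exposed to compound for 48 h. Cells fixed overnight in 70% ice-cold ethanol, treated with RNase A (100 µg/ml, 30 min, room temperature), stained with propidium iodide (50 µg/mL final). Analysed by flow cytometry.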

| SMILES | Activity |
| --- | --- |
| COc1ccc(/C=C2/C(=O)Nc3ccccc32)c(OC)c1 | Dose-dependent effect |
| COc1ccc(C2=N[C@@H](c3ccc(Cl)cc3)[C@@H](c3ccc(Cl)cc3)N2C(=O)N2CCNC(=O)C2)c(OC(C)C)c1 [NUTLIN-3] | Dose-dependent effect |

Test system: HCT-116
Test: Antiproliferative activity against p53-deficient human HCT116 cells after 48 hrs by MTT assay
Settings: HCT-116, 48 h

| SMILES | GI50 |
| --- | --- |
| COc1cccc(/C=C2/C(=O)Nc3cc(Cl)ccc32)c1-c1ccc(C#N)cc1 | 110 µM |
| COc1ccc(/C=C2/C(=O)Nc3ccc(Cl)cc32)c(-c2ccc(Cl)cc2)c1 | 135 µM |
| CC(C)Oc1ccc(/C=C2/C(=O)Nc3ccc(Cl)cc32)c(OC(C)C)c1 | 37.7 µM |
| CCCOc1ccc(/C=C2/C(=O)Nc3ccc(Cl)cc32)c(OCCC)c1 | 26.1 µM |
| COc1ccc(/C=C2/C(=O)Nc3ccc(Cl)cc32)c(OC)c1 | 126 µM |
| CCCOc1ccc(/C=C2/C(=O)Nc3ccccc32)c(OCCC)c1 | 21.3 µM |
| CC(C)Oc1ccc(/C=C2/C(=O)Nc3cc(Cl)ccc32)c(OC(C)C)c1 | 42 µM |
| COc1ccc(/C=C2/C(=O)Nc3ccccc32)c(OC)c1 | 28.1 µM |
| COc1ccc(/C=C2/C(=O)Nc3cc(F)ccc32)c(-c2ccc(C#N)cc2)c1 | 109 µM |
| COc1ccc(/C=C2/C(=O)Nc3ccc(Cl)cc32)c(-c2ccc(C#N)cc2)c1 | 124 µM |
| COc1ccc(/C=C2/C(=O)Nc3cc(F)ccc32)c(OC)c1 | 65.5 µM |
| COc1ccc(/C=C2/C(=O)Nc3ccc(F)cc32)c(-c2ccc(Cl)cc2)c1 | 27.3 µM |
| COc1ccc(/C=C2/C(=O)Nc3ccc(Cl)cc32)c(Br)c1 | 115 µM |
| COc1ccc(C2=N[C@@H](c3ccc(Cl)cc3)[C@@H](c3ccc(Cl)cc3)N2C(=O)N2CCNC(=O)C2)c(OC(C)C)c1 [NUTLIN-3] | 55.7 µM |

— ChEMBL document CHEMBL3259813, “Design, synthesis and in vitro and in vivo antitumour activity of 3-benzylideneindolin-2-one derivatives, a novel class of small-molecule inhibitors of the MDM2-p53 interaction” (Eur J Med Chem, 2014)
